According to ChEMBL document CHEMBL2424632, “Substituted 2-hydroxy-N-(arylalkyl)benzamides induce apoptosis in cancer cell lines” (Eur J Med Chem, 2013):
pIC50: −log10 of the molar value. Calls of active or inactive are those of the source. The rule behind the calls is not given here.

Columns and labels:
MCF7 = assay: Cytotoxicity against human MCF7 cells after 72 hrs by calcein-AM assay; type: functional, cell-based; conditions: MCF7, 72 h
K562 = assay: Cytotoxicity against human K562 cells after 72 hrs by calcein-AM assay; type: functional, cell-based; conditions: K562, 72 h
HOS = assay: Cytotoxicity against human HOS cells after 72 hrs by calcein-AM assay; type: functional, cell-based
HeLa = assay: Cytotoxicity against human HeLa cells after 72 hrs by calcein-AM assay; type: functional, cell-based
G-361 [1] = assay: Induction of apoptosis in human G361 cells assessed as caspase-3/7 activation at 2 uM after 24 hrs by fluorescence assay relative to control; type: functional
How it was run: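 G361 cells seeded at 20,000 per well overnight, then exposed 24 h to compound at 2 µM final. 3x caspase-3/7 buffer (HEPES pH 7.4, NaCl, KCl, MgCl2, EGTA, NP-40, CHAPS, sucrose, DTT, PMSF) with Ac-DEVD-AMC substrate added; incubated 37 °C, fluorescence read after 4 h at 346/442 nm; activity expressed relative to untreated cells.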

HCT-116 = assay: Cytotoxicity against human HCT116 cells after 72 hrs by calcein-AM assay; type: functional, cell-based; conditions: HCT-116, 72 h
G-361 [2] = assay: Cytotoxicity against human G361 cells after 72 hrs by calcein-AM assay; type: functional, cell-based; conditions: G-361, 72 h

Row | Structure (SMILES) | pIC50 (MCF7) | pIC50 (K562) | further results
1 | CC(C)[C@H](NC(=O)c1cc(Cl)ccc1O)C(=O)Nc1ccccc1 | < 5.00 | < 5.00 | 
2 | O=C(N[C@@H](CC1CCCCC1)C(=O)Nc1cccc(C(F)(F)F)c1)c1cc(Cl)ccc1O | 5.64 | 5.47 | pIC50 (HOS): 5.47; pIC50 (HeLa): 5.89; fold change (FC) (G-361 [1]): >10; pIC50 (HCT-116): 5.82; pIC50 (G-361 [2]): 5.89
3 | CC(C)[C@H](NC(=O)c1cc(Cl)ccc1O)C(=O)Nc1cccc(Cl)c1 | < 5.00 | < 5.00 | 
4 | Cc1ccc(NC(=O)[C@H](C)NC(=O)c2cc(Cl)ccc2O)cc1 | < 5.00 | < 5.00 | 
5 | O=C(N[C@H](Cc1ccccc1)C(=O)Nc1cccc(Cl)c1)c1cc(Cl)ccc1O | 4.74 | < 4.70 | 
6 | C[C@@H](NC(=O)c1cc(Cl)ccc1O)C(=O)Nc1ccc(Cl)cc1 | < 4.70 | < 4.70 | 
7 | CC(C)[C@H](NC(=O)c1cc(Cl)ccc1O)C(=O)Nc1ccc(Cl)c(Cl)c1 | < 5.00 | < 5.00 | 
8 | CC(C)[C@H](NC(=O)c1ccc(Cl)cc1O)C(=O)Nc1ccc(Cl)cc1 | < 5.00 | < 5.00 | 
9 | C[C@H](NC(=O)c1ccc(Cl)cc1O)C(=O)Nc1ccc(Cl)c(Cl)c1 | < 4.90 | < 4.90 | 
10 | Cc1ccc(NC(=O)c2ccc(CN3CCN(C)CC3)cc2)cc1Nc1nccc(-c2cccnc2)n1 [IMATINIB] | < 5.00 | 6.30 | 
11 | CC(C)(C)[C@H](NC(=O)c1cc(Cl)ccc1O)C(=O)Nc1cccc(C(F)(F)F)c1 | 5.06 | 5.23 | pIC50 (HOS): 5.11; pIC50 (HeLa): 5.19; Activity (G-361 [1]): Active; pIC50 (HCT-116): 5.27; pIC50 (G-361 [2]): 5.08
12 | C[C@H](NC(=O)c1cc(Cl)ccc1O)C(=O)Nc1cccc(Cl)c1 | < 5.00 | < 5.00 | 
13 | O=C(N[C@@H](Cc1ccccc1)C(=O)Nc1cccc(Cl)c1)c1cc(Cl)ccc1O | < 5.00 | < 5.00 | 
14 | O=C(CNC(=O)c1cc(Cl)ccc1O)Nc1ccc(Cl)c(Cl)c1 | < 4.70 | < 4.70 | 
15 | COc1ccc(NC(=O)[C@@H](NC(=O)c2cc(Cl)ccc2O)C(C)C)cc1 | < 5.00 | < 5.00 | 
16 | CC[C@H](CO)Nc1nc(NCc2ccccc2)c2ncn(C(C)C)c2n1 [SELICICLIB] | 4.91 |  | 
17 | O=C(N[C@@H](Cc1ccccc1)C(=O)Nc1ccc(Cl)cc1)c1cc(Cl)ccc1O | 5.10 | < 5.00 | 
